Bioassay records as filed in PubChem.
SKKanGAS inh: S. pyogenes SKKanGAS growth inhibitors in kanamycin, primary screen, streptokinase expression inhibitor project, SKKanGAS strain, BacTiter-Glo luminescence; 1.3% of 300,000 active; 6 h; inhibition, % at 7.5 µM;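 active = mean replicate score, as percent of positive control median, at least 50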;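 also: strain carries kanamycin resistance gene driven by streptokinase promoter and grows in 40 µg/ml kanamycin; loss of luminescence reflects streptokinase promoter inhibition or plain growth inhibition; 0% = median of DMSO wells and 100% = positive control at its reference dose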
HIF activator: HIF pathway transcriptional activators, primary screen, cell-based, U2OS HRE-luciferase, luminescence; 0.32% of 300,000 active; activation, % at 7.5 µM (by protocol); AID 1910, 2009; U2OS HRE-luciferase reporter; normalized: DMSO 0%, desferrioxamine 100%;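 active = mean activation of at least 10% of the iron chelator positive control signal, with at least half of replicates also reaching 10%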
CSC inhib: cancer stem cell viability inhibitors, primary screen, luminescence. cancer stem cell-like cells viability. inhibition, % at 7.5 µM. 1.1% of 300,000 active. AID 2717, 2010; in the data active = inhibition above about 75%; tested in HMLE shEcad cells
Beta cell apopt: inhibitors of cytokine-induced beta cell apoptosis, primary screen, luminescence | INS-1E cytokine-induced death, ATP luminescence, 48 h; percent of positive-control rescue, neutral wells zero | protection from apoptosis, % (test concentration not listed) | 0.8% of 300,000 active;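 active = Every replicate reaches about 75%, or at least half do and their mean reaches it too, limit read from the data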;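 also: 0% = cytokine-treated negative control wells and 100% = positive control rescue; higher means more ATP so stronger rescue from cytokine killing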
T cruzi inh: inhibitors of intracellular T. cruzi growth, primary screen, luminescence, NIH3T3 host cells. inhibition, % (no concentration beside the values). 1.4% of 300,000 active. T. cruzi beta-gal in NIH3T3, 90 h;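 active = mean inhibition across valid replicates above about 55%, limit read from the data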;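 also: signal also drops with host cell toxicity which is not excluded here; 0% = plate median of DMSO wells and 100% = zero luminescence signal; higher percent means less beta-gal luminescence so fewer parasites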
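System: NIH/3T3 fibroblasts plus reporter T. cruzi. Medium: DMEM plus 2% FBS. Probe or stimulus: 5000 reporter trypomastigotes per well. Compound: single 50 nL compound addition per well in DMSO. Incubation: co-culture of at least 90 h after 3 h attachment. Detection: GalScreen β-gal luminescence, detergent lysis, 60 min. Evaluation: parasite load inhibition, %.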
PfHsp90 set2: growth inhibition of PfHsp90-expressing yeast, primary screen, antimalarial PfHsp90 inhibitor project, S. cerevisiae, BacTiter-Glo luminescence, single point, set 2; BacTiter-Glo ATP, 48 h; yeast lacking PDR1 and PDR3 efflux regulators; inhibition, % at 9.4 µM; 0.32% of 310,000 active; AID 504621, 2011;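 active = every replicate shows inhibition above about 80%, whatever the replicate mean, limit read from the data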;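 also: 0% = DMSO neutral controls and 100% = 20 µM radicicol positive controls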
The depositor's hits bear a star. Only some compounds are listed: those with a hit (about 3.6% of all), similar ones and a draw of the others.

For Cc1cc(-n2c(SCC(=O)Nc3ccc(Br)cc3)nc3n[nH]c(C)c3c2=N)ccc1Cl the results were SKKanGAS inh 8.4, HIF activator -2.7, CSC inhib 55.8, Beta cell apopt 33.0, T cruzi inh 7.1 and PfHsp90 set2 -10.8.
`Cc1onc(-c2ccccc2)c1C(=O)NC(=S)NNC(=O)c1ccco1` gave SKKanGAS inh 77.7*, HIF activator 0.3, CSC inhib 5.3, Beta cell apopt 4.3, T cruzi inh -43.9 and PfHsp90 set2 17.0.
Cc1ccc2c(CN3CCN(Cc4ccccc4)CC3)cc(=O)oc2c1C was read as SKKanGAS inh 0.1, HIF activator 1.1, CSC inhib -7.0, Beta cell apopt -6.4, T cruzi inh 57.5* and PfHsp90 set2 5.8.
`Cc1cc(C)c2oc(=O)cc(CN3CCN(Cc4ccccc4)CC3)c2c1` gave SKKanGAS inh 0.0, HIF activator -1.1, CSC inhib -10.7, Beta cell apopt 1.5, T cruzi inh 52.3 and PfHsp90 set2 -9.4.
For Cc1cc(C(=O)N/N=C/c2cc(Br)ccc2OC(=O)c2ccccc2)n[nH]1 the results were CSC inhib 61.0, Beta cell apopt 100.1* and PfHsp90 set2 -8.6.
For COc1ccc(-c2c[n+]3c(n2-c2ccccc2)CCCCC3)cc1 the results were SKKanGAS inh -1.7, HIF activator -0.1, CSC inhib 26.7, Beta cell apopt 115.3*, T cruzi inh inconclusive and PfHsp90 set2 -12.8.
For COc1ccccc1N(C)S(=O)(=O)c1ccc(C(=O)N(C)Cc2ccc(OC(F)F)cc2)cc1 the results were PfHsp90 set2 -21.8.
`Cc1cc([N+](=O)[O-])ccc1NC(=O)/C=C/c1cccs1` gave SKKanGAS inh 3.1, HIF activator 1.1, CSC inhib 1.0, Beta cell apopt 2.3, T cruzi inh -3.6 and PfHsp90 set2 -2.7.
`O=C(CCS(=O)(=O)c1ccccc1)N(CCCN1CCOCC1)c1nc2ccc(F)cc2s1` gave SKKanGAS inh -4.1, HIF activator 3.1, CSC inhib 61.6, Beta cell apopt 10.6, T cruzi inh 63.0* and PfHsp90 set2 -3.8.
CC(C)Nc1nc(NC(C)C)nc(N(C#N)CCOc2ccc(Cl)cc2Cl)n1 was read as SKKanGAS inh 18.1, HIF activator -0.7, CSC inhib 55.5, Beta cell apopt 25.7, T cruzi inh 73.4* and PfHsp90 set2 -22.8.
`CN1CCc2c(C#N)c(N3CCCCC3)nc(NCc3ccccc3)c2C1` gave SKKanGAS inh 9.8, HIF activator 0.0, CSC inhib -2.8, Beta cell apopt -6.3 and T cruzi inh 55.6*.
`Cc1cc(/C=C2/NC(=O)N(Cc3ccccc3F)C2=O)c(C)n1C(C)C` gave SKKanGAS inh 4.0, HIF activator 0.3, CSC inhib 10.7, Beta cell apopt 0.8, T cruzi inh 56.6* and PfHsp90 set2 -28.4.
CN1c2ccccc2C(C)(C)C12C=Nc1c(ccc3ccccc13)O2 (centres undefined) was read as SKKanGAS inh 104.8*, HIF activator 2.2, CSC inhib 23.2, Beta cell apopt 0.6, T cruzi inh 16.1 and PfHsp90 set2 24.8.
Screening Cc1cccc2sc(NNC(=O)c3ccc(S(=O)(=O)N4CC(C)CC(C)C4)cc3)nc12 (centres undefined) returned SKKanGAS inh 91.7*, HIF activator 5.8, CSC inhib 117.6*, Beta cell apopt 110.4*, T cruzi inh 65.6* and PfHsp90 set2 73.1.
Screening CCN(c1ccccc1)S(=O)(=O)c1cc(C(=O)Nc2ccc(Br)cc2)ccc1F returned SKKanGAS inh 25.7, HIF activator -0.1, CSC inhib 19.4, Beta cell apopt -1.2, T cruzi inh 56.8* and PfHsp90 set2 -10.1.
Screening COc1cc(NC(=O)c2cc(-c3ccc4c(c3)OCO4)on2)cc(OC)c1OC returned SKKanGAS inh -1.8, HIF activator 0.8, CSC inhib 53.7, Beta cell apopt -4.4, T cruzi inh 58.6* and PfHsp90 set2 -29.2.
For CC(=O)N1CCN(C(=O)COC(=O)/C=C/c2ccccc2[N+](=O)[O-])CC1 the results were CSC inhib -11.3, Beta cell apopt 0.1 and PfHsp90 set2 9.1.
O=C(CN1CCN(c2ccccc2O)CC1)Nc1cc(S(=O)(=O)N2CCCC2)ccc1Cl was read as Beta cell apopt 5.9 and PfHsp90 set2 -2.0.
Screening O=C(/C=C\c1ccco1)Nc1nc(-c2ccc3ccccc3c2)cs1 returned SKKanGAS inh 62.8*, HIF activator -0.4, CSC inhib 29.6, Beta cell apopt -4.8, T cruzi inh 14.8 and PfHsp90 set2 -9.2.
CC(C)(C)OC(=O)N(Cc1ccccc1)Cc1cccc(OCc2cccc(NC(=O)c3ccccc3)c2)c1 was read as PfHsp90 set2 -7.8.
`O=C(NNC(=O)C12CC3CC(CC(C3)C1)C2)[C@@H]1C[C@H]1c1ccccc1` gave SKKanGAS inh 8.4, HIF activator 0.4, CSC inhib 4.2, Beta cell apopt -3.2, T cruzi inh -4.0 and PfHsp90 set2 7.8.
For O=C(COc1ccc(Cl)cc1Cl)Nc1ccc(-c2ccc(N3CCOCC3)nn2)cc1 the results were SKKanGAS inh 50.6*, HIF activator -0.1, Beta cell apopt 1.9 and T cruzi inh 22.6.
`CC(OC(=O)C1=COCCO1)C(=O)NC1(C#N)CCCCC1` (centres undefined) gave CSC inhib -0.9 and Beta cell apopt -7.7.
`C/C(=N\OC(=O)NC1CCCCC1)c1sc(-c2ccccc2)nc1C` gave SKKanGAS inh 2.0, HIF activator 1.4, CSC inhib 49.9, Beta cell apopt 10.8 and T cruzi inh 58.0*.
`COc1ccc(C/C(C)=N\NC(=O)c2cn(C)c3ccccc23)cc1OC` gave SKKanGAS inh 3.5, HIF activator 0.6, CSC inhib -0.4, Beta cell apopt -3.9, T cruzi inh -7.7 and PfHsp90 set2 -1.7.
`CCC1CN(C(=O)N2CCC(C(=O)NCc3cc(OC)c(OC)c(OC)c3)CC2)c2ccccc2O1` (centres undefined) gave SKKanGAS inh 10.5, HIF activator 0.4, CSC inhib -12.0, Beta cell apopt 6.4, T cruzi inh -4.1 and PfHsp90 set2 -26.1.
CN(c1ccc(OCC(=O)OCC(=O)Nc2ccccc2)cc1)S(=O)(=O)c1cccs1 was read as SKKanGAS inh -7.5, HIF activator -31.2, CSC inhib -1.1, Beta cell apopt -1.8, T cruzi inh -9.9 and PfHsp90 set2 3.1.
`O=C(O)c1ccc2cccc(O)c2n1` gave SKKanGAS inh 7.2, HIF activator 40.3*, CSC inhib 5.7, Beta cell apopt -3.8, T cruzi inh -0.2 and PfHsp90 set2 6.5.
